Experimental data reported in PMC5788414 (Journal of Medicinal Chemistry, 2017).
Peptide text beside a SMILES is read from it. * marks the point of attachment. Cbz = O=C(OCc1ccccc1)*

Experiments:
[1] = test system: BRD2, BRD3, and BRD4; test: FP-based competitive binding assays, BET proteins overall; conditions: binding to BRD2, BRD3, BRD4; comparator 8
[2] = target: BRD2 (Homo sapiens, UniProt P25440); test: Western blotting of BRD2 protein level in RS4; type: cell-based; conditions: RS4;11 cells, 3 h treatment, Western blot
Sequence of BRD2 (P25440 whole entry): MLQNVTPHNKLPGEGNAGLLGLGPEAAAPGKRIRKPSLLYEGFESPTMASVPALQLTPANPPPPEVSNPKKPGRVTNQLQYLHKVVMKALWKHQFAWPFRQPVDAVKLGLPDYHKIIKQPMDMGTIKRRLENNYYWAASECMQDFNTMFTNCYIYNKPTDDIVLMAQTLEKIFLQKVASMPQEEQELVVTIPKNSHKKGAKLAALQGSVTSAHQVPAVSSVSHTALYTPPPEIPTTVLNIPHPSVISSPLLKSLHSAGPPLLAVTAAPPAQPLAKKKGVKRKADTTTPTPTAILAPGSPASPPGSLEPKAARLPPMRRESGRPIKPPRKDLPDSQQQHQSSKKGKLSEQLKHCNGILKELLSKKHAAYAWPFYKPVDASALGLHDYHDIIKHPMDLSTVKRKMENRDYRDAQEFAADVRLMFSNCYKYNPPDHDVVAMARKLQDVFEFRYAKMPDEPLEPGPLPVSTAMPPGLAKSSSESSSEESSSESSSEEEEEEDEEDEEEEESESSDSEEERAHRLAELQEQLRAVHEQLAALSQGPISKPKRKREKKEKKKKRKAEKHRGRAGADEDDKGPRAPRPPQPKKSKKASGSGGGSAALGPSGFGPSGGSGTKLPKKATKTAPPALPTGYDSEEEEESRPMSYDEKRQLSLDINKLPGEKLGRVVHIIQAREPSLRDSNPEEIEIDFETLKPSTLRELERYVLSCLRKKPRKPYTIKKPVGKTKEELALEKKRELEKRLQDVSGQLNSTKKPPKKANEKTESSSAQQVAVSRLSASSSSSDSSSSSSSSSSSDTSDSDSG
How it was run: (§1)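 RS4;11 cells (2 × 10⁶/well) were treated with the test compound at the indicated concentrations for 3 h or 24 h. Cells were lysed in RIPA buffer with protease inhibitors. Lysate (20 μg per lane) was separated by SDS–PAGE, blotted onto PVDF, and probed with BRD2, BRD3 and BRD4 antibodies, with GAPDH as the loading control.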

[3] = target: BRD4 (Homo sapiens, UniProt O60885); test: Western blotting of BRD4 protein level in RS4; type: cell-based; conditions: RS4;11 cells, 3 h treatment, Western blot
How it was run: as §1

[4] = test system: RS4;11 acute leukemia cell line; test: Cell growth inhibition; type: cell-based, human; conditions: for times less potent than 23 in cell growth inhibition: comparator 23; for times less potent than 15 in cell growth inhibition: comparator 15; for times more potent than 9 in cell growth inhibition: comparator 9
[5] = target: BRD3 (Homo sapiens, UniProt Q15059); test: Western blotting of BRD3 protein level in RS4; type: cell-based; conditions: RS4;11 cells, 3 h treatment, Western blot
Sequence of BRD3 (Q15059 whole entry): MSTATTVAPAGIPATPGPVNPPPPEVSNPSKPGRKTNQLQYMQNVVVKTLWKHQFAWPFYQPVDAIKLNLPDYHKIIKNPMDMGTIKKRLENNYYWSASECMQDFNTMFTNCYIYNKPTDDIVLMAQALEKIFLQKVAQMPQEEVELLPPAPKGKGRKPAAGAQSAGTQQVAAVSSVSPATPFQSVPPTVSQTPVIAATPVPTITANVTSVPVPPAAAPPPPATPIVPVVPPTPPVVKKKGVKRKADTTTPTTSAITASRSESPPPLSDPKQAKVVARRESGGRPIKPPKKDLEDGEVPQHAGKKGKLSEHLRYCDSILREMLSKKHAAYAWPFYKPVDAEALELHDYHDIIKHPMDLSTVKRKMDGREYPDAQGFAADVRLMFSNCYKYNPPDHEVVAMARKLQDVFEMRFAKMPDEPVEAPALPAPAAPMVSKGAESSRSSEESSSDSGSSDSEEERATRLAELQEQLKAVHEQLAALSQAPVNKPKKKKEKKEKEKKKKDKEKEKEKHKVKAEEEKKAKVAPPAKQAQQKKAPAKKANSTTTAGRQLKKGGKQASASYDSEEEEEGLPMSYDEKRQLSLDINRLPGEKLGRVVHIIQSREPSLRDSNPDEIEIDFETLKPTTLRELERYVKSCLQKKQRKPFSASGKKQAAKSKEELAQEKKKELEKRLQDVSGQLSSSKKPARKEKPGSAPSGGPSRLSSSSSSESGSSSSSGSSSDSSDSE
How it was run: as §1

[6] = test system: BRD2, BRD3, and BRD4 proteins; test: Western blotting of BET protein levels in RS4; type: cell-based, human; conditions: RS4;11 cells; for Effect of pretreatment on degradation of BRD2, BRD3, and BRD4 induced by 23: 2 h pretreatment, then 3 h treatment with 23 at 1 nM

## CNC(=O)c1ncc2c(n1)[nH]c1cc(-c3c(C)noc3C)c(OC)cc12 [Compound 28, 7-(3,5-Dimethylisoxazol-4-yl)-6-methoxy-N-methyl-9H-pyrimido[4,5-b]indole-2-carboxamide]
[1]
  times less potent than 8 in binding affinity: > 100 times

## CCn1nc(C2CC2)cc1Nc1nc(C(=O)NCCCc2cccc3c2CN(C2CCC(=O)NC2=O)C3=O)nc2[nH]c3cc(-c4c(C)noc4C)c(OC)cc3c12 (stereo not shown) [Compound 25, 4-((3-Cyclopropyl-1-ethyl-1H-pyrazol-5-yl)amino)-7-(3,5-dimethylisoxazol-4-yl)-N-(3-(2-(2,6-dioxopiperidin-3-yl)-1-oxoisoindolin-4-yl)propyl)-6-methoxy-9H-pyrimido[4,5-b]indole-2-carboxamide]
[2]
  Lowest concentration effective in decreasing the level of BRD2 protein: less potent and effective
[3]
  Lowest concentration effective in decreasing the level of BRD4 protein: 10 nM
[4]
  times less potent than 23 in cell growth inhibition: 188 times
[5]
  Lowest concentration effective in decreasing the level of BRD3 protein: 10 nM

## 4-((3-Cyclopropyl-1-ethyl-1H-pyrazol-5-yl)amino)-7-(3,5-dimethylisoxazol-4-yl)-N-(3-((2-(2,6-dioxopiperidin-3-yl)-1,3-dioxoisoindolin-4-yl)amino)propyl)-6-methoxy-9H-pyrimido[4,5-b]indole-2-carboxamide [Compound 16]
[4]
  times less potent than 15 in cell growth inhibition: 5 times

## CCn1nc(C2CC2)cc1Nc1nc(C(=O)NCCOCCCc2cccc3c2C(=O)N(C2CCC(=O)NC2=O)C3=O)nc2[nH]c3cc(-c4c(C)noc4C)c(OC)cc3c12 (stereo not shown) [Compound 19, 4-((3-Cyclopropyl-1-ethyl-1H-pyrazol-5-yl)amino)-7-(3,5-dimethylisoxazol-4-yl)-N-(2-(3-(2-(2,6-dioxopiperidin-3-yl)-1,3-dioxoisoindolin-4-yl)propoxy)ethyl)-6-methoxy-9H-pyrimido[4,5-b]indole-2-carboxamide]
[4]; comparator 18
  times less potent than 18 in cell growth inhibition: 2 times

## 4-((3-Cyclopropyl-1-ethyl-1H-pyrazol-5-yl)amino)-7-(3,5-dimethylisoxazol-4-yl)-N-(2-((2-(2,6-dioxopiperidin-3-yl)-1,3-dioxoisoindolin-4-yl)amino)ethyl)-6-methoxy-9H-pyrimido[4,5-b]indole-2-carboxamide [Compound 17]
[4]
  times less potent than 15 in cell growth inhibition: 10 times

## Nc1cccc2c1CN(C1CCC(=O)NC1=O)C2=O (stereo not shown) [lenalidomide, reference compound]
[6]
  Effect of pretreatment on degradation of BRD2, BRD3, and BRD4 induced by 23: effectively blocks

## CCn1nc(C2CC2)cc1Nc1nc(C(=O)NCCCCCc2cccc3c2CN(C2CCC(=O)N(C)C2=O)C3=O)nc2[nH]c3cc(-c4c(C)noc4C)c(OC)cc3c12 (stereo not shown) [Compound 26, 4-((3-Cyclopropyl-1-ethyl-1H-pyrazol-5-yl)amino)-7-(3,5-dimethylisoxazol-4-yl)-6-methoxy-N-(5-(2-(1-methyl-2,6-dioxopiperidin-3-yl)-1-oxoisoindolin-4-yl)pentyl)-9H-pyrimido[4,5-b]indole-2-carboxamide]
[6]; 3 h treatment, Western blot
  Effect on the level of BRD2, BRD3, and BRD4 proteins: fails to induce degradation
[4]
  times less potent than 23 in cell growth inhibition: > 600 times

## CCn1nc(C2CC2)cc1Nc1nc(C(=O)NCCCCCCc2cccc3c2CN(C2CCC(=O)NC2=O)C3=O)nc2[nH]c3cc(-c4c(C)noc4C)c(OC)cc3c12 (stereo not shown) [Compound 21, 4-((3-Cyclopropyl-1-ethyl-1H-pyrazol-5-yl)amino)-7-(3,5-dimethylisoxazol-4-yl)-N-(6-(2-(2,6-dioxopiperidin-3-yl)-1-oxoisoindolin-4-yl)hexyl)-6-methoxy-9H-pyrimido[4,5-b]indole-2-carboxamide]
[2]
  Lowest concentration effective in decreasing the level of BRD2 protein: 0.3 nM
[3]
  Lowest concentration effective in decreasing the level of BRD4 protein: 0.3 nM
[5]
  Lowest concentration effective in decreasing the level of BRD3 protein: 0.1 nM

## CCn1nc(C2CC2)cc1Nc1nc(C(=O)NCCCCCCCNc2cccc3c2C(=O)N(C2CCC(=O)NC2=O)C3=O)nc2[nH]c3cc(-c4c(C)noc4C)c(OC)cc3c12 (stereo not shown) [Compound 12, 4-((3-Cyclopropyl-1-ethyl-1H-pyrazol-5-yl)amino)-7-(3,5-dimethylisoxazol-4-yl)-N-(7-((2-(2,6-dioxopiperidin-3-yl)-1,3-dioxoisoindolin-4-yl)amino)heptyl)-6-methoxy-9H-pyrimido[4,5-b]indole-2-carboxamide]
[4]; comparator 10
  times more potent than 10 in cell growth inhibition: 10 times

## CCn1nc(C2CC2)cc1Nc1nc(C(=O)NCCCCCCCOc2cccc3c2C(=O)N(C2CCC(=O)NC2=O)C3=O)nc2[nH]c3cc(-c4c(C)noc4C)c(OC)cc3c12 (stereo not shown) [Compound 11, 4-((3-Cyclopropyl-1-ethyl-1H-pyrazol-5-yl)amino)-7-(3,5-dimethylisoxazol-4-yl)-N-(7-((2-(2,6-dioxopiperidin-3-yl)-1,3-dioxoisoindolin-4-yl)oxy)heptyl)-6-methoxy-9H-pyrimido[4,5-b]indole-2-carboxamide]
[4]
  times more potent than 9 in cell growth inhibition: 10 times

## CCn1nc(C2CC2)cc1Nc1nc(C(=O)NCCCCCCNc2cccc3c2C(=O)N(C2CCC(=O)NC2=O)C3=O)nc2[nH]c3cc(-c4c(C)noc4C)c(OC)cc3c12 (stereo not shown) [Compound 13, 4-((3-Cyclopropyl-1-ethyl-1H-pyrazol-5-yl)amino)-7-(3,5-dimethylisoxazol-4-yl)-N-(6-((2-(2,6-dioxopiperidin-3-yl)-1,3-dioxoisoindolin-4-yl)amino)hexyl)-6-methoxy-9H-pyrimido[4,5-b]indole-2-carboxamide]
[4]; comparator 12
  times less potent than 12 in cell growth inhibition: 3 times

## CCn1nc(C2CC2)cc1Nc1nc(C(=O)NCCCCNC(=O)CNc2cccc3c2C(=O)N(C2CCC(=O)NC2=O)C3=O)nc2[nH]c3cc(-c4c(C)noc4C)c(OC)cc3c12 (stereo not shown) [Compound 10, 4-((3-Cyclopropyl-1-ethyl-1H-pyrazol-5-yl)amino)-7-(3,5-dimethylisoxazol-4-yl)-N-(4-(2-((2-(2,6-dioxopiperidin-3-yl)-1,3-dioxoisoindolin-4-yl)amino)acetamido)butyl)-6-methoxy-9H-pyrimido[4,5-b]indole-2-carboxamide]
[4]
  times more potent than 9 in cell growth inhibition: 2 times

## CCn1nc(C2CC2)cc1Nc1nc(C(=O)NCCCCNC(=O)COc2cccc3c2C(=O)N(C2CCC(=O)NC2=O)C3=O)nc2[nH]c3cc(-c4c(C)noc4C)c(OC)cc3c12 (stereo not shown) [Compound 9, 4-((3-Cyclopropyl-1-ethyl-1H-pyrazol-5-yl)amino)-7-(3,5-dimethylisoxazol-4-yl)-N-(4-(2-((2-(2,6-dioxopiperidin-3-yl)-1,3-dioxoisoindolin-4-yl)oxy)acetamido)butyl)-6-methoxy-9H-pyrimido[4,5-b]indole-2-carboxamide]
[6]; 3 h treatment, Western blot
  Lowest concentrations effective in decreasing the level of BRD2, BRD3, and BRD4 proteins: 3 to 10 nM
[4]; comparator 8
  times more potent than 8 in cell growth inhibition: 6 times

## CCn1nc(C2CC2)cc1Nc1nc(C(=O)NCCCCNc2cccc3c2C(=O)N(C2CCC(=O)NC2=O)C3=O)nc2[nH]c3cc(-c4c(C)noc4C)c(OC)cc3c12 (stereo not shown) [Compound 15, 4-((3-Cyclopropyl-1-ethyl-1H-pyrazol-5-yl)amino)-7-(3,5-dimethylisoxazol-4-yl)-N-(4-((2-(2,6-dioxopiperidin-3-yl)-1,3-dioxoisoindolin-4-yl)amino)butyl)-6-methoxy-9H-pyrimido[4,5-b]indole-2-carboxamide]
[4]; comparator 14
  times less potent than 14 in cell growth inhibition: ~3 times

## CCn1nc(C2CC2)cc1Nc1nc(C(=O)NCCCCc2cccc3c2CN(C2CCC(=O)NC2=O)C3=O)nc2[nH]c3cc(-c4c(C)noc4C)c(OC)cc3c12 (stereo not shown) [Compound 24, 4-((3-Cyclopropyl-1-ethyl-1H-pyrazol-5-yl)amino)-7-(3,5-dimethylisoxazol-4-yl)-N-(4-(2-(2,6-dioxopiperidin-3-yl)-1-oxoisoindolin-4-yl)butyl)-6-methoxy-9H-pyrimido[4,5-b]indole-2-carboxamide]
[2]
  Lowest concentration effective in decreasing the level of BRD2 protein: 3 nM
[3]
  Lowest concentration effective in decreasing the level of BRD4 protein: 3 nM
[4]
  times less potent than 23 in cell growth inhibition: 19 times
[5]
  Lowest concentration effective in decreasing the level of BRD3 protein: 1 nM

## CCn1nc(C2CC2)cc1Nc1nc(C(=O)NCCOCCCc2cccc3c2CN(C2CCC(=O)NC2=O)C3=O)nc2[nH]c3cc(-c4c(C)noc4C)c(OC)cc3c12 (stereo not shown) [Compound 22, 4-((3-Cyclopropyl-1-ethyl-1H-pyrazol-5-yl)amino)-7-(3,5-dimethylisoxazol-4-yl)-N-(2-(3-(2-(2,6-dioxopiperidin-3-yl)-1-oxoisoindolin-4-yl)propoxy)ethyl)-6-methoxy-9H-pyrimido[4,5-b]indole-2-carboxamide]
[4]; comparator 19
  times less potent than 19 in cell growth inhibition: 2 times

## NS(=O)(=O)OC[C@@H]1C[C@@H](n2ccc3c(N[C@H]4CCc5ccccc54)ncnc32)C[C@@H]1O [MLN4924, reference compound]
[6]
  Effect of pretreatment on degradation of BRD2, BRD3, and BRD4 induced by 23: completely block

## CC(C)C[C@@H](C=O)NC(=O)[C@H](CC(C)C)NC(=O)[C@H](CC(C)C)NC(=O)OCc1ccccc1 [MG-132, reference compound] (Cbz-Leu-Leu-Leu-aldehyde)
[6]
  Effect of pretreatment on degradation of BRD2, BRD3, and BRD4 induced by 23: completely block
